Screens: PubChem BioAssay, several laboratories
Shown are actives, neighbours in structure and some others; about 6% of the full set was active somewhere.
EphB4 ephrin blk = EphB4-ephrin-B2 interaction antagonism. P54760. AID 720. EphB4 LBD / TNYL-RAW-Alexa532 peptide, fluorescence polarization. 97,000 compounds, 0.15% hits. inhibition, % at 7 µM;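 active = inhibition above the screen-wide mean inhibition plus 3 SD, cut at about 15% in these data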;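 note: 0% = DMSO wells and 100% = excess unlabeled TNYL-RAW peptide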
Target sequence (P54760 whole entry, looked up, the tested form may be a part): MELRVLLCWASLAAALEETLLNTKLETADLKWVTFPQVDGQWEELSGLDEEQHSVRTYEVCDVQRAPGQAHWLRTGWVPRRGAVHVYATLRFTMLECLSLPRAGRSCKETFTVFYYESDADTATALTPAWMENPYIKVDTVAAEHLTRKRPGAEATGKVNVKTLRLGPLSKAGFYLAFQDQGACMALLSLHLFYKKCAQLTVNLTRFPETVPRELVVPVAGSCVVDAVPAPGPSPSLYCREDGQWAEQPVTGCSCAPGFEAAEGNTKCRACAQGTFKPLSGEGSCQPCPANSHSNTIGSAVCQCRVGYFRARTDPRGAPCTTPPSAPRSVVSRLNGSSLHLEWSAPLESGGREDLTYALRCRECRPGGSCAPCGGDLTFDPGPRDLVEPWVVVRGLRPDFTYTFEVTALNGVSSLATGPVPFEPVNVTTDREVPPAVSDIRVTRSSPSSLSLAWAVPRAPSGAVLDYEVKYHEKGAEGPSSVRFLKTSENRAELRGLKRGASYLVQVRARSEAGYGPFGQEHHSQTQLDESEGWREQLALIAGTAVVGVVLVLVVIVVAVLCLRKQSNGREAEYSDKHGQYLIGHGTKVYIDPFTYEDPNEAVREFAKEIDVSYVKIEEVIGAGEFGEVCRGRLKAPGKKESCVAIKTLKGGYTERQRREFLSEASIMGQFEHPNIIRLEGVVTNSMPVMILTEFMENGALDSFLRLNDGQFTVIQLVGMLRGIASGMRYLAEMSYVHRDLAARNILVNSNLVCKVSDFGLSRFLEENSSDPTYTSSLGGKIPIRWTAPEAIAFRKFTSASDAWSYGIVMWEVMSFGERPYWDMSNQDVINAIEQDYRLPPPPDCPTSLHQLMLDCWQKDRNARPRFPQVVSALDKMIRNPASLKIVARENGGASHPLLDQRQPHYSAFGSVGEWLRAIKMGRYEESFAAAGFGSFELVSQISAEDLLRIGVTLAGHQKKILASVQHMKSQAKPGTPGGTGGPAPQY
PostGolgi yeast = growth inhibition of a yeast mutant, post-Golgi transport screen; 98,000 compounds, 0.9% hits; post-Golgi transport phenotypic cell assay; inhibition, % at 10 µM;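 note: yeast cells grown in 1536-well plates; yeast grown about 18 h at 30C before absorbance read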
Ecoli WT expand = blocks growth of wild type E. coli BW25113. 98,000 compounds, 0.15% hits. growth inhibition, % at 100 µM. OD600 absorbance;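 active = growth inhibition above about 50% at one test dose, limit read from the data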;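 note: growth measured after 20 h incubation at 37 °C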
PostGolgi ctrl = yeast control strain growth, post-Golgi counter-screen; efflux-deficient yeast background strain, growth absorbance A615, 16 h; inhibition, % at 10 µM; 98,000 compounds, 5% hits; AID 738
tolC growth inh = E. coli tolC mutant growth inhibition; E. coli BW25113 tolC mutant growth, OD615; growth inhibition, % at 10 µM (by protocol); 65,000 compounds, 2.2% hits; AID 573;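 active = growth inhibition at or above a cutoff equal to the mean over every tested compound plus 3 SD, cut at about 60% in these data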;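 note: growth measured after 20 h incubation at 37 °C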
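Assay system: tolC-deleted E. coli BW25113. Medium: kanamycin-containing LB broth (50 µg/mL). Dosing: 10 µM final, single dose. Timing: bacterial growth with compound for 20 h at 37 °C. Detection: A615 absorbance measurement. Read-out basis: growth inhibition in percent.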
Active calls of the source: *; . = no result given. Cut-off read from the data, not from the text of the source, unless noted: active = inhibition above about 30%; inactive = the rest.

SMILES	EphB4 ephrin blk	PostGolgi yeast	Ecoli WT expand	PostGolgi ctrl	tolC growth inh
O=C(NCC(c1cccnc1)N1CCN(c2ccc(F)cc2)CC1)C1CCCCC1 (centres undefined)	3.1	-30.3	4.0	4.7	-6.2
CCc1cccc(NC(=O)c2ccc(NS(=O)(=O)c3c(C)noc3C)cc2)c1	-6.2	0.3	14.0	-0.2	76.8*
Cc1onc(-c2ccccc2Cl)c1C(=O)N1CCc2ccccc21	-5.1	-2.4	4.0	33.9*	13.0
COc1ccc(C2(O)CC3CCC(C2)N3c2cc(C)nc(-c3ccccc3)n2)cc1 (centres undefined)	9.0	8.3	2.0	8.7	86.9*
Cc1ccc(CC(=O)N2CCN(c3ccccn3)CC2)cc1	-2.1	0.5	-13.0	3.9	.
CCC(C)NC(=O)C(CCSC)NC(=O)c1ccccc1 (centres undefined)	-1.0	-2.0	-4.0	4.8	.
N#Cc1c(N2CCN(C(=O)c3ccco3)CC2)nc(-c2ccccc2)c2c1CCCC2	6.8	52.0*	-7.0	22.7	53.2
Cc1nn2c(-c3cccc(NC(=O)c4ccco4)c3)nnc2c2ccccc12	6.4	-2.0	0.0	27.3	25.9
CCC(=O)N/C(=N\OCc1ccc(F)cc1)c1nonc1NC(=O)CC	0.0	-4.7	-2.0	5.9	.
Cn1cc(Cl)c(C(=O)OCC(=O)Nc2ccccc2)n1	15.5*	-4.0	5.0	1.1	.
CC(C)c1nc(SCC(=O)NCc2ccc3c(c2)OCO3)c2c(=O)n(C)c(=O)n(C)c2n1	.	.	.	.	-2.4
COC(=O)c1c(NC(=O)c2c(-c3ccccc3Cl)noc2C)sc2c1CCC2	-3.1	-0.2	-14.0	33.5*	.
O=C(CSc1ccc(Cl)cc1Cl)N1CCC(c2nc3ccccc3s2)CC1	-2.5	-0.2	-18.0	37.5*	.
O=C(CCS(=O)(=O)Cc1ccccc1)NCC1CCCO1 (centres undefined)	-1.7	-4.2	9.0	34.0*	-19.7
COc1ccc(N(CC(=O)NCCSC2CCCCC2)S(C)(=O)=O)c(OC)c1	-4.4	3.8	6.0	6.8	.
O=C(CN1C(=O)NC2(CCc3ccccc32)C1=O)c1ccc2c(c1)OCCO2 (centres undefined)	.	6.1	4.0	-1.7	14.7
O=C1CC(C(=O)Nc2ccccc2)C2(CCCCC2)O1 (centres undefined)	-4.0	-1.8	2.0	1.8	.
CC(=O)c1c(C)[nH]c(C(=O)CSc2nc3ccc(C)cc3[nH]2)c1C	5.3	7.6	-9.0	35.4*	.
C=CCn1c(SCC(=O)c2ccc(Cl)s2)nc2ccccc2c1=O	-6.2	-3.2	-2.0	17.4	.
CCCC(=O)Nn1cnc2c(c1=O)C1(CCCCC1)Cc1ccccc1-2	-0.1	-1.5	4.0	34.8*	.
Cc1ccccc1-n1c(=O)c2c(n3cnnc13)-c1ccccc1CC21CCCCC1	8.0	-1.9	13.0	19.2	.
CC(=O)Nc1ccc(OCC=C(Cl)Cl)cc1	16.2*	3.7	12.0	9.1	-2.0
CC(=O)Nc1nnc(SCC(=O)NC(C)(C)C)s1	11.6	-4.2	1.0	31.8*	-1.6
CCn1c(CNc2nc3ccccc3n2C(C)C)nc2ccccc21	-2.7	-0.1	7.0	0.6	.
CCn1c(CNC(=O)COc2ccc(C(C)C)cc2)nnc1SCC(=O)Nc1ccccc1C(C)C	-1.2	2.3	-1.0	42.5*	.
SMILES	EphB4 ephrin blk	PostGolgi yeast	Ecoli WT expand	PostGolgi ctrl	tolC growth inh
COC(=O)[C@@H](NC(=O)NC(C)CCc1ccccc1)C(C)C (some centres undefined)	-4.2	-7.8	1.0	4.0	10.6
Cc1ccc(C2CC(c3cccc(Br)c3)Nc3nnnn32)cc1 (centres undefined)	2.6	4.5	-9.0	11.7	66.6*
N/C(Cc1ccc(Cl)c(Cl)c1)=N\OC(=O)c1cccs1	5.8	18.7	39.0	79.2*	.
CCn1c2c(c3cc(OCC(C)C)ccc31)CCCC2=O	7.2	.	.	.	.
O=C(Nc1ccc(F)cc1)NC1(C(=O)NCc2ccco2)CCCCC1	5.9	4.2	-7.0	31.5*	-10.6
O=C(Cn1c(NCCO)nc2ccccc21)NCCc1ccccc1	0.0	-1.3	5.0	37.9*	-13.6
COc1ccc(C2C3=C(CCCC3=O)Nc3nc4ccccc4n32)cc1OC (centres undefined)	6.8	.	.	.	-2.0
O=C(c1ccco1)N1CCN(c2nc(C3CC3)nc3sc4c(c23)CCCC4)CC1	-0.7	12.1	-11.0	15.4	77.3*
CCCOc1ccc(C2C(C(=O)c3ccc(C)o3)=C(O)C(=O)N2Cc2cccnc2)cc1 (centres undefined)	4.0	.	.	.	67.1*
C=CCSc1nc(C)cc(/C=C\c2ccccc2)c1C#N	-7.8	14.6	-14.0	9.6	.
